Results on 3 molecules are retold here after ChEMBL document CHEMBL5038608, “Design, synthesis, and biological evaluation of novel pyrrolidinone small-molecule Formyl peptide receptor 2 agonists” (Eur J Med Chem, 2021).

Series [1] addresses T1, fMet-Leu-Phe receptor (Homo sapiens) (UniProt P21462).
T1 sequence (whole entry): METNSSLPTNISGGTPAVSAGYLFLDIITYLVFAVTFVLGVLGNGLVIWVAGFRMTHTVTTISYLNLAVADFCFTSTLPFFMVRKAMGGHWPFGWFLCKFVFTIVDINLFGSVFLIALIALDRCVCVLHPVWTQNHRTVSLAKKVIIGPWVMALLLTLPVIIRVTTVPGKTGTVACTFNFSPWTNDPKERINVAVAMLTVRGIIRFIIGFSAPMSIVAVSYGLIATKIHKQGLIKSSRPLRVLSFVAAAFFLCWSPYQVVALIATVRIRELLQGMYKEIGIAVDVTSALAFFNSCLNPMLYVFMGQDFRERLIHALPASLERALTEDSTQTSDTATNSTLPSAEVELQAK
Nature of the series: Agonist activity at human FPR1 expressed in HEK293-A cells assessed as maximal ERK phosphorylation level at 30 uM incubated for 5 mins by ELISA assay. In kind it is functional, cell-based. The method in brief: (§1)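 HEK293A cells stably transfected with human FPR1 or FPR2, in DMEM with 10% FCS, seeded 2×10⁴/well and grown 48 h. Serum-starved 3 h, then stimulated 5 min with compounds in serum-free DMEM (1/3 serial dilutions from top concentration). W peptide was the positive control. Lysed in ice-cold buffer. p-ERK1/2 (pT202/Y204) measured by ELISA OD and expressed as increment over basal per receptor.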

Series [2] can be described thus: Microsomal stability in mouse liver microsomes assessed as half life at 1 uM preincubated for 5 mins followed by NADPH regenerating system addition measured after 30 mins by LC-MS/MS analysis. In kind it is ADME, Microsome. To be noted: t1/2, time 35 min. The method in brief:
(§2)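 Human or mouse liver microsomes (0.2 mg/mL protein) with compound at 1 µM final, pre-incubated 5 min at 37 °C. Reaction started with NADPH generating solution and agitated at 37 °C, with samples quenched up to 30 min. Centrifuged; supernatant analysed in triplicate by LC-MS.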

In series [3] the target is T2, N-formyl peptide receptor 2 (Homo sapiens) (UniProt P25090).
T2 sequence (whole entry): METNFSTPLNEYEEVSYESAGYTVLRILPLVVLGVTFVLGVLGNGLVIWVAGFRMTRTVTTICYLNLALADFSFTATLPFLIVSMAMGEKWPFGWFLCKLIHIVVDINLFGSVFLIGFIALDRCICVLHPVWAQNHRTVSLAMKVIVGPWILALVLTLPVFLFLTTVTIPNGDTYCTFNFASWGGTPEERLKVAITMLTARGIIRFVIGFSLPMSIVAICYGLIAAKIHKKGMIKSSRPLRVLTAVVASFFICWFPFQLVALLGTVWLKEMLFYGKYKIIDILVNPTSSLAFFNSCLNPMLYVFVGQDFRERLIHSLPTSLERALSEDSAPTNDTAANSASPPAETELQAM
Nature of the series: Agonist activity at FPRL1 (unknown origin) expressed in CHO-K1 cells assessed as stimulation of beta-arrestin recruitment […] incubated for 150 mins by beta-galactosidase based PathHunter assay. In kind it is functional, cell-based. In short, it runs like this: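 PathHunter CHO-K1 FPRL1 cells carry complementing β-galactosidase fragments. Plated at 5000/well, held 1 h RT, then overnight at 37 °C. Compounds were half-log serially diluted from 10 mM stocks in PBS. Stimulation 150 min at 37 °C; W-peptide (WKYMVm, 100 nM) was the high control. Detection reagent added for 60 min RT in the dark, with chemiluminescence read-out.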

Series [4] concerns the target T3, N-formyl peptide receptor 2 (Homo sapiens, UniProt P25090).
T3 sequence (P25090 whole entry): T2 sequence (whole entry)
The series can be described thus: Agonist activity at human FPR2 expressed in HEK293-A cells assessed as ERK phosphorylation level incubated for 5 mins by ELISA assay. In kind it is functional, cell-based. In short, it runs like this: (§3)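 HEK293A cells stably transfected with human FPR1 or FPR2, seeded at 2 × 10⁴/well and grown 48 h. Serum-starved 3 h, then stimulated 5 min with compounds in serum-free DMEM, top concentration 30 µM, 1/3 serial dilutions. Lysed in ice-cold buffer; p-ERK1/2 (pT202/Y204) measured by SimpleStep ELISA (OD). Expressed as increment over basal.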

The target of series [5] is T4, fMet-Leu-Phe receptor (Homo sapiens, UniProt P21462).
T4 sequence (P21462 whole entry): T1 sequence (whole entry)
The series can be described thus: Agonist activity at human FPR1 expressed in HEK293-A cells assessed as ERK phosphorylation level incubated for 5 mins by ELISA assay. In kind it is functional, cell-based. The method in brief:
as §3

Series [6] can be described thus: Kinetic solubility of compound in PBS at pH 7.4 by UV-VIS absorption spectrophotometry analysis. It is filed as physicochemical. As to conditions: PBS, read-out: Kinetic_solubility. In short, it runs like this: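 A 10 mM DMSO stock was diluted into PBS pH 7.4 at a target of 200 µM (final PBS:DMSO 98:2), in triplicate. Agitated 500 rpm for 90 min, then filtered. Filtrate diluted to PBS:DMSO 80:20 and its UV absorbance compared against a 200–6.75 µM standard series to give the concentration remaining in solution.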

The target in series [7] is T3, N-formyl peptide receptor 2. Nature of the series: (§4) Agonist activity at FPRL1 (unknown origin) expressed in CHO-K1 cells assessed as stimulation of beta-arrestin recruitment incubated for 150 mins by beta-galactosidase based PathHunter assay. It is filed as functional, cell-based. To be noted: read-out: EC50. In short, it runs like this: (§5)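 PathHunter CHO-K1 FPRL1 cells expressing β-gal enzyme-fragment complementation, 5000 cells/well, held overnight at 37 °C. Stimulated with half-log serial dilutions of compounds (10 mM stocks in PBS) for 150 min at 37 °C. High control was WKYMVm at 100 nM. Detection reagent added for 60 min at RT in the dark, then chemiluminescence read.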

A short description of series [8]: Distribution coefficient, logD of compound at pH 7.4 by shake flask method based LC-MS/MS analysis. In kind it is physicochemical. To be noted: octanol/water, read-out: logD. The method in brief:
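Shake-flask method: compound diluted from 10 mM DMSO stock into equal volumes of octanol and PBS, final concentration 100 µM. Shaken 12 h, then centrifuged. Both layers analysed in triplicate by LC-MS/MS (MRM, C8 UPLC). LogD = log10 of the octanol/buffer peak-area ratio.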

Series [9] in a line: Microsomal stability in human liver microsomes assessed as half life at 1 uM preincubated for 5 mins followed by NADPH regenerating system addition measured after 30 mins by LC-MS/MS analysis. To be noted: t1/2, time 35 min. In kind it is ADME, Microsome. In short, it runs like this: as §2
For series [10], the target named is T2, N-formyl peptide receptor 2 (Homo sapiens). Nature of the series: Agonist activity at human FPR2 expressed in HEK293-A cells assessed as maximal ERK phosphorylation level at 30 uM incubated for 5 mins by ELISA assay. As to conditions: filed as agonist. It is filed as functional, cell-based. The method in brief: as §1
Series [11] addresses T3, N-formyl peptide receptor 2. Nature of the series: Agonist activity at FPRL1 (unknown origin) expressed in CHO-K1 cells assessed as increase in calcium mobilization incubated for 2.5 hrs by cellular based FLIPR assay. In kind it is functional, cell-based. To be noted: read-out: EC50. In short, it runs like this: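 CHO-K1 cells overexpressing hFPR2, plated at 20,000 cells/well in F-12 with 10% FBS and held overnight at 37 °C. Loaded with FLIPR Calcium 6 dye for 2 h at 37 °C, then 30 min at RT in the dark. Compounds were half-log serially diluted from 10 mM stocks in HBSS/20 mM HEPES. Cytosolic Ca2+ rise read on FLIPR Tetra. WKYMVm served as control.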

Series [12] concerns the target T2, N-formyl peptide receptor 2 (Homo sapiens). Described as §4. It is filed as functional, cell-based. The method in brief: as §5
Series [13] can be described thus: Tmax in C57BL6 mouse at 10 mg/kg, ip. In kind it is ADME, organism-based. As to conditions: in vivo. In short, it runs like this: (§6)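 Male C57BL6 mice, single intraperitoneal dose of 10 mg/kg as a clear solution in DMSO 10%/PEG400 35%/PG 25%/water 30%. 12 mice used: 9 dosed, 3 for blank plasma. Each mouse bled three times. Plasma concentration measured at eight time points over 24 h.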

Series [14] can be described thus: AUC (0 to t) in C57BL6 mouse at 10 mg/kg, ip. It is filed as ADME, organism-based. The arrangement: dose 10 mg/kg. To be noted: in vivo.
Series [15] can be described thus: Cmax in C57BL6 mouse at 10 mg/kg, ip measured upto 24 hrs. It is filed as ADME, organism-based. The arrangement: route intraperitoneal, dose 10 mg/kg, time <=24. As to conditions: in vivo. In short, it runs like this:
as §6

A short description of series [16]: AUC extrapolated in C57BL6 mouse at 10 mg/kg, ip. In kind it is ADME, organism-based. As to conditions: in vivo. In short, it runs like this:
as §6

For series [17], the system named is Neutrophil. Nature of the series: Inhibition of cell adhesion in human Neutrophils assessed as reduction on neutrophil at 1 to 100 uM incubated for 30 mins by DAPI staining based immunofluorescence assay. As to conditions: dose 1-100 µM. It is filed as functional. In short, it runs like this: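 Neutrophils isolated from healthy donor blood (Polymorphprep) and suspended in HBSS/20 mM HEPES/0.25% BSA/Ca2+, pH 7.4, at 0.5 × 10⁶/mL. Pre-incubated with agonists (final 1:5 dilution) 30 min at 37 °C. Then adhered 20 min at 37 °C on plates coated with P-selectin and ICAM-1 (1 µg/mL each), BSA-blocked. PFA-fixed and DAPI-stained; four images per well counted. 3 independent experiments × 3 technical replicates.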

The nature of series [18]: MRT(0 to t) in C57BL6 mouse at 10 mg/kg, ip. In kind it is ADME, organism-based. As to conditions: in vivo. In short, it runs like this:
as §6

Series [19] is described as follows: Half life in C57BL6 mouse at 10 mg/kg, ip. In kind it is ADME, organism-based. To be noted: in vivo. The method in brief:
as §6

Series [20] can be described thus: AUC (0 to infinity) in C57BL6 mouse at 10 mg/kg, ip. It is filed as ADME, organism-based. The arrangement: time infinity, route intraperitoneal, dose 10 mg/kg. As to conditions: in vivo.
For series [21], the target named is T2, N-formyl peptide receptor 2 (Homo sapiens). Nature of the series: Agonist activity at FPRL1 (unknown origin) expressed in CHO-K1 cells assessed as increase in calcium mobilization […] incubated for 2.5 hrs by cellular based FLIPR assay. To be noted: filed as agonist, time 0.067 hrs, in the assay text read “measured for 240 s” for “incubated for 2.5 hrs”. In kind it is functional, cell-based. In short, it runs like this: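 CHO-K1 cells overexpressing human FPR2 (PathHunter FPRL1 line), plated at 20,000/well in F-12 with 10% FBS and held 1 h RT, then overnight at 37 °C. Calcium 6 dye loaded 2 h at 37 °C, then 30 min RT in the dark. Compounds were half-log serially diluted from 10 mM stocks in HBSS with 20 mM HEPES. Cytosolic Ca2+ rise read on FLIPR Tetra.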

Molecules are shown by their SMILES. In brackets after ≈: the same amount, converted by molar mass. Activity calls are given as the source filed them. The rule behind the calls is not given here. Some results are limits rather than exact numbers.

With `Cc1nn(C)cc1N1CCC(NC(=O)Nc2ccc(Br)cc2)C1=O` (configuration not stated), in series [1], the Emax entry is “inactive”. The half-life at 1 µM in series [2] stood at 2.87 h; in series [9] it was 3.05 h. Moreover, the values for the Emax in series [3] (filed as agonist) and in series [10] were 98% and 90%, respectively. Besides, the EC50 in [4] is 4880 nM; in series [5] (hek293-a), “Not Active”; in series [7], 740 nM; in series [11], 142 nM. The solubility kinetic in series [6] was 9 µM (≈ 3.53 µg/mL). In addition, the logD in series [8] is 2.6.
Regarding `CC(C)n1cc(N2CCC(NC(=O)Nc3ccc(Br)cc3)C2=O)cn1` (configuration not stated), the half-life at 1 µM in [2] was 2.66 h; in [9] it was 5.37 h. The Emax result in [3] and in [12] was “inactive” in each case. In addition, the solubility kinetic in [6] was determined as 1 µM (≈ 0.406 µg/mL). Also, in [8], the logD amounted to 3.7. Also, the concentration giving a half-maximal response (EC50) in [11] is 884 nM.
On to `O=C(Nc1ccc(Br)cc1)NC1CCN(c2ccccc2)C1=O` (configuration not stated), for which the Emax in [1] was found to be 15%; in series [10], 69%; in series [21], 73%. The Tmax in [13] came to 0.25 h. This molecule displayed an AUC(0-t) in series [14] of 28600 ng·h/mL. Further, the half-life at 1 µM in series [2] and in series [9] was greater than 6.67 h each time. Further, the EC50 in series [4] was 7360 nM; in series [5] (read-out: EC50), 1740 nM; in series [7], 300 nM; in series [11], 430 nM. The same molecule had a Cmax in series [15] of 3610 ng/mL. The solubility kinetic in [6] worked out at 15 µM (≈ 5.61 µg/mL). Further, the “%AUCextra” value in series [16] is recorded as 18.17%. Besides, the logD in series [8] was greater than 4. Further, in [17], the Activity entry is “Dose-Dependent Effect”. In series [18], this molecule registered an MRT last of 9.2 h. In [19], this molecule showed a half-life of 9.42 h. In series [20], this molecule returned an AUC(0-inf) of 35000 ng·h/mL.
